In ChEMBL document CHEMBL4422614 (Eur J Med Chem, 2019) one finds Activity, Papp and Time data, which are given here for one compound.

Active and inactive are the calls of the source. The calls are words filed in the database; no cut-off is given here.

The test system of series [1] is Mus musculus. The series is described as follows: Cognition enhancement activity in amyloid beta (25 to 35 residues) induced C57BL/6J mouse model of Alzheimer's disease assessed as swimming path length in virtual platform at 4 mg/kg/day, ig administered for 26 consecutive days by Morris water maze test (10.2 +/- 3.2 cm). Format: functional. Put shortly: (§1)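 Mice were randomized into 7 groups. All except sham got an ICV injection of Aβ25-35 (3 nmol); sham got the same volume of saline ICV. Dosing was intragastric daily for 26 days, with 0.5% CMC-Na as vehicle for sham and model. Body weight, diarrhea and emesis-like behavior were monitored.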

Series [2] can be described thus: Antioxidant activity assessed as trolox equivalent of AAPH-induced radical scavenging activity at 10 to 20 uM preincubated for 10 mins followed by AAPH addition measured every minute for 120 mins by ORAC fluorescein assay. In kind it is functional. Put shortly:
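ORAC values are expressed as trolox equivalents, mean ± SD of three independent experiments.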

Another series is described as follows: in vitro. To be noted: PAMPA. (In general: In PAMPA a lipid-coated filter parts donor from acceptor wells.)
The test system of series [3] is Mus musculus. Description: Cognition enhancement activity in amyloid beta (25 to 35 residues) induced C57BL/6J mouse model of Alzheimer's disease assessed as decrease in escape latancy at 4 mg/kg/day, ig administered for 26 consecutive days by Morris water maze test. In kind it is functional, organism-based. Put shortly:
as §1

The test system of series [4] is Mus musculus. Description: Cognition enhancement activity in amyloid beta (25 to 35 residues) induced C57BL/6J mouse model of Alzheimer's disease assessed as increase in number of virtual platform crossing at 4 mg/kg/day, ig administered for 26 consecutive days by Morris water maze test. In kind it is functional, organism-based. Put shortly: as §1
Series [5] concerns Mus musculus. The series is described as follows: Neuroprotection in amyloid beta (25 to 35 residues) induced C57BL/6J mouse model of Alzheimer's disease assessed as reduction in ratio of apoptotic neuron in DG hippocampus region at 4 mg/kg/day, ig administered for 26 consecutive days by hematoxylin and eosin staining-based light microscopic analysis (reference value: 55.8 +/- 7.2%). To be noted: in vivo, po. Further details: scale not given: the % may be the effect or the level left. Format: ADME, organism-based. Put shortly:
(§2)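 Hippocampal CA1, CA3 and DG neurons were stained with H&E after the Aβ25-35 ICV model and 26-day intragastric dosing. Denatured cell index = denatured cells/total cells, n = 5. Values are mean ± SD, two-way ANOVA versus model.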

Series [6] concerns Mus musculus. Description: Neuroprotection in amyloid beta (25 to 35 residues) induced C57BL/6J mouse model of Alzheimer's disease assessed as reduction in ratio of apoptotic neuron in CA3 hippocampus region at 4 mg/kg/day, ig administered for 26 consecutive days by hematoxylin and eosin staining-based light microscopic analysis (reference value: 80.2 +/- 8.6%). In kind it is ADME, organism-based. Further details: scale not given: the % may be the effect or the level left. To be noted: in vivo, po. Put shortly:
as §2

Series [7] deals with Mus musculus. The series is described as follows: Neuroprotection in amyloid beta (25 to 35 residues) induced C57BL/6J mouse model of Alzheimer's disease assessed as reduction in ratio of apoptotic neuron in CA1 hippocampus region at 4 mg/kg/day, ig administered for 26 consecutive days by hematoxylin and eosin staining-based light microscopic analysis (reference value: 40.6 +/- 12.5%). Format: ADME, organism-based. Further details: scale not given: the % may be the effect or the level left. The conditions noted are these: in vivo, po. Put shortly:
as §2

For series [8], the system named is Mus musculus. The series is described as follows: Cognition enhancement activity in amyloid beta (25 to 35 residues) induced C57BL/6J mouse model of Alzheimer's disease assessed as swimming speed at 4 mg/kg/day, ig administered for 26 consecutive days by Morris water maze test (reference value: 15.6 +/- 2.4 cm/sec). Format: functional. Put shortly:
as §1

Series [9] deals with Mus musculus. The series is described as follows: Cognition enhancement activity in amyloid beta (25 to 35 residues) induced C57BL/6J mouse model of Alzheimer's disease assessed as swimming time in effective region at 4 mg/kg/day, ig administered for 26 consecutive days by Morris water maze test (4.3 +/- 1.3 sec). In kind it is functional. Put shortly:
as §1

For the compound `O=C(Nc1c(Cl)cncc1Cl)c1ccc(OC(F)F)c(OCC2CC2)c1` [ROFLUMILAST], the Activity in the series on Mus musculus [1] was 16 cm; in series [2], 0.067 equiv; with Mus musculus [5], 25.1%; with Mus musculus [6] it was 38.7%; in the series with Mus musculus [7] it was 16.5%; with Mus musculus [8] it was 14.5 cm/s. Besides, the Papp at 10 h, 100 ug/ml in “in vitro” was determined as 9.22 ×10⁻⁶ cm/s. Further, the outcome in the series on Mus musculus [3] and in the series on Mus musculus [4] was Active. Besides, the Time in the series with Mus musculus [9] is given as 5.4 s.

A word on the Papp: it is a coefficient for how fast a substance crosses the barrier.
